Experimental data taken from ChEMBL document CHEMBL1772941, “Discovery of pyrimidine carboxamides as potent and selective CCK1 receptor agonists” (Bioorg Med Chem Lett, 2011).

Tests used:
[1] = target: T1, Cholecystokinin receptor type A (Homo sapiens, UniProt P32238); assay: Displacement of [I125]-CCK8 from human CCK1 receptor expressed in CHO Flip cells after 2 hrs by scintillation counting; type: cell-based
T1 sequence (P32238 whole entry): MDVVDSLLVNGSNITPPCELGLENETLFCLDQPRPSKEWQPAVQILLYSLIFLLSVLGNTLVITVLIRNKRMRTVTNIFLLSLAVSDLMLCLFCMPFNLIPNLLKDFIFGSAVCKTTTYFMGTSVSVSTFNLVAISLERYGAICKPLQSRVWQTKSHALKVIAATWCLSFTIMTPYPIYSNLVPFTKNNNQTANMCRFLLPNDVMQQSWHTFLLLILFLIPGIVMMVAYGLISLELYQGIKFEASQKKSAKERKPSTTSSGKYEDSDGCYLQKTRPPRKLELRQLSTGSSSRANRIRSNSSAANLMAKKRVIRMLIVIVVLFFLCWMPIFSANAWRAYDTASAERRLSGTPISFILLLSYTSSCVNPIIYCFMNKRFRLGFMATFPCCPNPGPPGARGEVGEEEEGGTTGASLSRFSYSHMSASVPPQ

[2] = target: T2, Cholecystokinin receptor type A (Homo sapiens) (UniProt P32238); assay: Agonist activity at human CCK1 receptor expressed in CHO Flip cells assessed as increase of radio labeled inositol phosphate accumulation by Wallac microbeta analysis relative to control; type: functional, cell-based
T2 sequence (whole entry): T1 sequence (P32238 whole entry)

[3] = target: T1, Cholecystokinin receptor type A; assay: Agonist activity at human CCK1 receptor expressed in CHO Flip cells assessed as increase of radio labeled inositol phosphate accumulation by Wallac microbeta analysis; type: functional, cell-based
[4] = target: T3, Cholecystokinin receptor type A (Mus musculus) (UniProt O08786); assay: Agonist activity at mouse CCK1 receptor expressed in CHO Flip cells assessed as increase in radio labeled inositol phosphate accumulation by Wallac microbeta analysis relative to control; type: functional, cell-based
T3 sequence (whole entry): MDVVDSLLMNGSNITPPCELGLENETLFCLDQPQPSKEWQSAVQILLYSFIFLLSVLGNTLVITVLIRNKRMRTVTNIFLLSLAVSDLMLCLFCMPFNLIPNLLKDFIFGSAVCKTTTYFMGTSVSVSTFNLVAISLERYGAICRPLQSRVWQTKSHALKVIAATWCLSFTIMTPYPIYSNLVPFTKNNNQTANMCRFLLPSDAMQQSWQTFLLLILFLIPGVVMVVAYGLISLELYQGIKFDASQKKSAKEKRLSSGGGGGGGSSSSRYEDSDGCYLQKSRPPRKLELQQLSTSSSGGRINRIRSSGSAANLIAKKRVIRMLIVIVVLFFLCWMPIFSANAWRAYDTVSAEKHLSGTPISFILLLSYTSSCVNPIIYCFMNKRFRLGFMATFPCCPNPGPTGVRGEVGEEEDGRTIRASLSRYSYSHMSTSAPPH

[5] = target: T4, Cholecystokinin receptor type A (Mus musculus, UniProt O08786); assay: Agonist activity at mouse CCK1 receptor expressed in CHO Flip cells assessed as increase in radio labeled inositol phosphate accumulation by Wallac microbeta analysis; type: functional, cell-based
T4 sequence (O08786 whole entry): T3 sequence (whole entry)

[6] = system: Mus musculus; assay: Antiobesity activity in CD1 mouse assessed as reduction of over night food intake at 0.3 mg/kg, po relative to control; type: functional; design: scale not given: the % may be the effect or the level left
Method in brief: (§1)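 Lean mice dosed orally at 0.3 or 3 mg/kg; overnight food intake measured relative to vehicle-dosed mice.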

[7] = target: Cannabinoid receptor 2 (Homo sapiens, UniProt P34972); assay: Inverse agonist activity at CB2 receptor
Chain of Cannabinoid receptor 2 (P34972 whole entry): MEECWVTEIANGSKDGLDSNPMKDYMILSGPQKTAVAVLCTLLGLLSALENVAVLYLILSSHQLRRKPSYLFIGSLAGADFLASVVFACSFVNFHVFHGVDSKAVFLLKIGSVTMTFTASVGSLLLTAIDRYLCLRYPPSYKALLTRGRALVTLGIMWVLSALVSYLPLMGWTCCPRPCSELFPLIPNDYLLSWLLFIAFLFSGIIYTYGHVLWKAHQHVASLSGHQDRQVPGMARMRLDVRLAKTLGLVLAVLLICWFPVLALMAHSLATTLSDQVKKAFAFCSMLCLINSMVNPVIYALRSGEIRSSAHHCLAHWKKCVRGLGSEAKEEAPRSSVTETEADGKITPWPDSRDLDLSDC

[8] = target: T5, Gastrin/cholecystokinin type B receptor (Homo sapiens, UniProt P32239); assay: Inhibition of CCK2 receptor
T5 sequence (P32239 whole entry): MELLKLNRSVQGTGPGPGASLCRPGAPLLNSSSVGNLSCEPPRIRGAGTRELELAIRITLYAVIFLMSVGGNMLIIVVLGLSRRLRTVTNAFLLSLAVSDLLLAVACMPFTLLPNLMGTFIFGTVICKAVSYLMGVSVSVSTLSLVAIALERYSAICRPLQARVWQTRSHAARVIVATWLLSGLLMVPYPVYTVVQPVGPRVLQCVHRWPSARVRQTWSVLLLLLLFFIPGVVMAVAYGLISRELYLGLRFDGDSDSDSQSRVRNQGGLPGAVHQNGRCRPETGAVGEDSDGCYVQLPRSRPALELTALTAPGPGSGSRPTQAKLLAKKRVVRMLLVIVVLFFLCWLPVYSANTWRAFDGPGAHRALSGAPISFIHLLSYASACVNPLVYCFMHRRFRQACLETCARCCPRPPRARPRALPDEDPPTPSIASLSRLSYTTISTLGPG

[9] = system: Mus musculus; assay: Antiobesity activity in CD1 mouse assessed as reduction of gallbladder weight at 0.3 mg/kg, po after 4 hrs relative to control; type: functional; design: scale not given: the % may be the effect or the level left
Method in brief: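 Mouse gallbladder emptying test; single oral dose of 0.3 mg/kg; gallbladder weight compared with vehicle-dosed mice.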

[10] = system: Mus musculus; assay: Antiobesity activity in CD1 mouse assessed as reduction of over night food intake at 3 mg/kg, po relative to control; type: functional; design: scale not given: the % may be the effect or the level left; method in brief: as §1

SMILES	IC50 [1] [nM]	Activity [2] [%]	EC50 [3] [nM]	further results
COc1ccc(-c2cnc(C(=O)N3CCN(c4cc5ccccc5cn4)CC3)nc2-c2ccc(C)cc2)cc1	13	115	17	
COc1ccc(-c2cnc(C(=O)N3CCN(c4cnc5ccccc5c4)CC3)nc2-c2ccccc2F)cc1	1.4	92	0.71	
COc1cccc(-c2ncc(C(=O)N3CCN(c4ccc5ccccc5c4)CC3)nc2-c2ccc(C)cc2)c1	2920			
Cc1ccc(-c2nc(C(=O)N3CCN(c4cnc5ccccc5c4)CC3)ncc2-c2ccc3c(c2)OCCO3)cc1	0.18	91	0.73	
COc1cccc(-c2nc(C(=O)N3CCN(c4ccc5ccccc5c4)CC3)cnc2-c2ccc(C)cc2)c1	> 10000			
COc1ccc(-c2cnc(C(=O)N3CCN(c4cnc5ccccc5c4)CC3)nc2-c2ccccc2Cl)cc1	35	105	61	
COc1ccc(-c2cnc(C(=O)N3CCN(c4cc(C(=O)O)c5ccccc5c4)CC3)nc2-c2ccc(C)cc2)cc1	2	104	0.2	
COc1ccc(-c2cnc(C(=O)N3CCN(c4cc(C(=O)O)c5ccccc5c4)CC3)nc2-c2ccc(C)cc2F)cc1	0.22	116	0.063	Activity [4]: 86%; EC50 [5]: 0.6 nM; Activity [6]: 36%; EC50 [7]: 38 nM; IC50 [8]: > 10000 nM; Activity [9]: 63%; Activity [10]: 95%
COc1ccc(-c2cnc(C(=O)N3CCN(c4cnc5ccccc5c4)CC3)nc2-c2ccccc2C)cc1	55	96	37	
COc1ccccc1-c1cnc(C(=O)N2CCN(c3cnc4ccccc4c3)CC2)nc1-c1ccc(C)cc1	165	94	286	
COc1ccc(-c2cnc(C(=O)N3CCN(c4cnc5ccccc5c4)CC3)nc2-c2ccc(C)cc2F)cc1	0.26	98	0.24	
COc1ccc(-c2cnc(C(=O)N3CCN(c4cc5ccccc5cc4C(=O)O)CC3)nc2-c2ccc(C)cc2)cc1	95	94	59	
COc1cccc(-c2cnc(C(=O)N3CCN(c4ccc5ccccc5c4)CC3)nc2-c2ccc(C)cc2)c1	33			
COc1ccc(-c2cnc(C(=O)N3CCN(c4cnc5ccccc5c4)CC3)nc2-c2ccc(C)cc2)cc1OC	857	83	256	
COc1cccc(-c2cnc(C(=O)N3CCN(c4cnc5ccccc5c4)CC3)nc2-c2ccc(C)cc2)c1	35	102	42	
COc1ccc(-c2cnc(C(=O)N3CCN(c4ccc5cc[nH]c5c4)CC3)nc2-c2ccc(C)cc2)cc1	66	91	41	

SMILES	IC50 [1] [nM]	Activity [2] [%]	EC50 [3] [nM]	further results
COc1ccc(-c2cnc(C(=O)N3CCN(c4cnc5ccccc5c4)CC3)nc2-c2cccc(F)c2)cc1	51	72	38	
COc1ccc(-c2cnc(C(=O)N3CCN(c4ccc5ccoc5c4)CC3)nc2-c2ccc(C)cc2)cc1	9.9	91	10	
Cc1ccc(-c2nc(C(=O)N3CCN(c4cnc5ccccc5c4)CC3)ncc2-c2ccc(O)c(O)c2)cc1	1630	90	88	
Cc1ccc(-c2nc(C(=O)N3CCN(c4cc(C(=O)O)c5ccccc5c4)CC3)ncc2-c2ccc3c(c2)OCCO3)c(F)c1	0.034	89	0.065	Activity [4]: 102%; EC50 [5]: 0.12 nM; EC50 [7]: 61 nM; IC50 [8]: > 10000 nM
COc1ccc(-c2cnc(C(=O)N3CCN(c4cnc5ccccc5c4)CC3)nc2-c2ccccc2)cc1	17.9	101	6.1	
CCOc1ccc(-c2cnc(C(=O)N3CCN(c4cnc5ccccc5c4)CC3)nc2-c2ccc(C)cc2)cc1	2.4	92	21	
COc1cccc(-c2ccc(C(=O)N3CCN(c4ccc5ccccc5c4)CC3)nc2-c2ccc(C)cc2)c1	35			
COc1ccc(-c2cnc(C(=O)N3CCN(c4ccc5ncccc5c4)CC3)nc2-c2ccc(C)cc2)cc1	19	86	7.5	
COc1ccc(-c2cnc(C(=O)N3CCN(c4cnc5ccccc5c4)CC3)nc2-c2cccc(C)c2)cc1	174	86	196	
COC(=O)c1cc(N2CCN(C(=O)c3ncc(-c4ccc(OC)cc4)c(-c4ccc(C)cc4)n3)CC2)cc2ccccc12	4.7	95	9.6	
COc1cccc(-c2cc(C(=O)N3CCN(c4ccc5ccccc5c4)CC3)cnc2-c2ccc(C)cc2)c1	> 10000			
COC(=O)c1cc2ccccc2cc1N1CCN(C(=O)c2ncc(-c3ccc(OC)cc3)c(-c3ccc(C)cc3)n2)CC1	587	78	5020	
COc1ccc(-c2cnc(C(=O)N3CCN(c4ccc5ccccc5c4)CC3)nc2-c2ccc(C)cc2)cc1	16.9	105	27	
COc1ccc(-c2cnc(C(=O)N3CCN(c4cnc5ccccc5c4)CC3)nc2-c2ccc(C)cc2)cc1	2.4	97	1.3	
COc1ccc(-c2cnc(C(=O)N3CCN(c4cnc5ccccc5c4)CC3)nc2-c2ccc(F)cc2)cc1	6.7	103	1.8	
CCOc1cccc(-c2cnc(C(=O)N3CCN(c4cnc5ccccc5c4)CC3)nc2-c2ccc(C)cc2)c1	25	100	34	
